Tests used:
[1] = Toxicity in human HepG2/C3A cells assessed as induction of cell death at 10 to 50 uM after 4 to 14 days; assay type: cell-based
Procedure, shortened: (§1)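 LIVE/DEAD flow cytometry: harvested cells in PBS with 100 nM calcein AM and 8 μM ethidium homodimer 1, 30 min at 37°C in the dark, 488 nm excitation. After debris gating, dead cells are those high in ethidium homodimer and low in calcein, counted per 10,000 events. HepG2 were exposed 4, 10 or 14 days; H9c2 12 days. Compared with time-matched control.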

[2] = test system: H9c2; test: Toxicity against rat H9c2 cells assessed as reduction in mitochondrial DNA copy numbers at 10 uM after 12 days relative to control; set-up: scale not given: the % may be the effect or the level left; details: h9c2, 288 h
[3] = Toxicity against human HepG2/C3A cells assessed as reduction in mitochondrial DNA copy numbers at 50 uM after 4 to 14 days relative to control; assay type: cell-based; set-up: scale not given: the % may be the effect or the level left
Procedure, shortened: (§2)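 HepG2/C3A cells were grown in MEM with pyruvate and 10% FBS. Drug in PBS was replenished every 2 days for 4, 10 or 14 days. DNA was extracted and quantified by real-time SYBR Green PCR with 0.5 μM of each primer and 2 mM MgCl2. Output is the cytochrome b/pyruvate kinase gene copy ratio (mtDNA/nDNA), compared with time-matched control. Mean of three experiments.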

[4] = test system: H9c2; test: Toxicity in rat […] cells assessed as induction of cell death at 10 to 50 uM after 4 to 14 days
[5] = Toxicity against human HepG2/C3A cells assessed as reduction in mitochondrial DNA copy numbers at 10 uM after 4 to 14 days relative to control; assay type: cell-based; set-up: scale not given: the % may be the effect or the level left; procedure, shortened: as §2
[6] = test system: H9c2; test: Toxicity against rat H9c2 cells assessed as metabolic alterations at 10 to 50 uM after 4 to 14 days by SRB assay; details: h9c2, 50 µM
[7] = test system: H9c2; test: Toxicity against rat H9c2 cells assessed as inhibition of cell proliferation at 10 to 50 uM after 4 to 14 days by SRB assay; details: h9c2, 50 µM
[8] = Toxicity against human HepG2/C3A cells assessed as metabolic alterations at 10 to 50 uM after 4 to 14 days by SRB assay; assay type: cell-based
[9] = Toxicity against human HepG2/C3A cells assessed as inhibition of cell proliferation at 10 to 50 uM after 6 days by SRB assay
[10] = Toxicity against human HepG2/C3A cells assessed as reduction in mitochondrial DNA copy numbers at 0.5 ug/ml after 10 days relative to control; assay type: cell-based; set-up: scale not given: the % may be the effect or the level left; details: 240 h
Procedure, shortened: (§3)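 DNA was extracted after 0.5 µg/ml EtBr exposure: H9c2 at 12 days (pre-kept 7 days in 1% FBS plus 10 nM retinoic acid), HepG2/C3A at 4, 10 and 14 days. SYBR real-time PCR used 0.5 µM primers and 2 mM MgCl2. Copy numbers came from purified-product standards, reported as cytochrome b/pyruvate kinase ratio versus control.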

[11] = Toxicity in human HepG2/C3A cells assessed as cell viability at 0.5 ug/ml after 14 days; assay type: cell-based
Procedure, shortened: (§4)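 HepG2/C3A cells were cultured with 0.5 µg/ml EtBr for 10 or 14 days. Harvested cells were stained with 100 nM calcein AM and 8 µM ethidium homodimer 1 for 30 min at 37°C in the dark, then analysed by flow cytometry at 488-nm excitation. Dead cells (high ethidium homodimer, low calcein) were counted per 10,000 events after debris gating.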

[12] = Toxicity against human HepG2/C3A cells assessed as increase in mitochondrial superoxide production at 0.5 ug/ml after 4 to 14 days by flow cytometry; assay type: cell-based
Procedure, shortened: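 HepG2/C3A cells were cultured in MEM with 10% FBS with 0.5 µg/ml EtBr for 4, 10 and 14 days, with medium changed every 2 days. Attached cells were loaded with 5 µM MitoSOX Red in HBSS with Ca/Mg for 10 min at 37°C in the dark, then trypsinised. Flow cytometry used 488-nm excitation and 530/30 emission; the value is the geometric mean fluorescence of 10,000 cells.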

[13] = Toxicity against human HepG2/C3A cells assessed as elevation of lactate levels at 0.5 ug/ml after 6 days by NAD+ reduction assay; assay type: cell-based; details: 144 h
Procedure, shortened: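 Cells were exposed to 0.5 µg/ml EtBr for 6 days in 12-well plates seeded at about 2,500 cells/well, with drug in PBS replenished at medium changes. Medium was deproteinised with TCA. Lactate was measured as NADH at 340 nm after 30 min at room temperature in glycine-hydrazine buffer pH 9.2 with NAD+ and lactate dehydrogenase. Results are nmol/well normalised to SRB absorbance, from three experiments.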

[14] = Toxicity against human […] cells assessed as reduction in mitochondrial DNA copy numbers at 0.5 ug/ml after 6 days relative to control; assay type: cell-based; set-up: scale not given: the % may be the effect or the level left; details: hepg2/c3a, 144 h
[15] = Toxicity against human HepG2/C3A cells assessed as inhibition of cell proliferation at 0.5 ug/ml after 6 days by SRB assay; assay type: cell-based; details: 144 h
Procedure, shortened: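 Cells were seeded at about 2,500/well in 12-well plates and cultured with 0.5 µg/ml EtBr for 6 days. They were fixed overnight in methanol with 1% acetic acid at −10°C and stained 1 h with 0.5% SRB. Bound dye was eluted with 10 mM Tris pH 10 and absorbance read at 540 nm. Three experiments were run.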

[16] = Toxicity against human HepG2/C3A cells assessed as reduction in mitochondrial DNA copy numbers at 0.5 ug/ml after 4 days relative to control; assay type: cell-based; set-up: scale not given: the % may be the effect or the level left; details: 96 h; procedure, shortened: as §3
[17] = Toxicity against human HepG2/C3A cells assessed as reduction in mitochondrial DNA copy numbers at 0.5 ug/ml after 14 days relative to control; assay type: cell-based; set-up: scale not given: the % may be the effect or the level left; details: 336 h; procedure, shortened: as §3
[18] = Toxicity in human HepG2/C3A cells assessed as cell viability at 0.5 ug/ml after 10 days; assay type: cell-based; procedure, shortened: as §4
[19] = test system: H9c2; test: Toxicity in rat H9c2 cells assessed as effect on cell viability at 1 to 5 uM after 12 days; details: h9c2, 288 h
[20] = Toxicity against human HepG2/C3A cells assessed as inhibition of cell proliferation at 50 uM after 6 days by SRB assay; assay type: cell-based; details: 144 h
Procedure, shortened: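 Cells were seeded at about 2,500 per well and exposed to drug for 6 days. They were fixed overnight at −10°C in methanol with 1% acetic acid, stained with 0.5% SRB in 1% acetic acid for 1 h at room temperature, and the dye eluted with 10 mM Tris pH 10. Result is dilution-adjusted absorbance at 540 nm, mean of three experiments.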

[21] = Toxicity against human HepG2/C3A cells assessed as reduction in mitochondrial DNA copy numbers at 5 uM after 4 days relative to control; assay type: cell-based; set-up: scale not given: the % may be the effect or the level left; details: 96 h; procedure, shortened: as §2
[22] = Toxicity against human HepG2/C3A cells assessed as reduction in mitochondrial DNA copy numbers at 1 uM after 4 days relative to control; assay type: cell-based; set-up: scale not given: the % may be the effect or the level left; details: 96 h; procedure, shortened: as §2
[23] = Toxicity against human HepG2/C3A cells assessed as reduction in mitochondrial DNA copy numbers at 5 uM after 14 days relative to control; assay type: cell-based; set-up: scale not given: the % may be the effect or the level left; details: 336 h; procedure, shortened: as §2
[24] = Toxicity against human HepG2/C3A cells assessed as reduction in mitochondrial DNA copy numbers at 1 uM after 14 days relative to control; assay type: cell-based; set-up: scale not given: the % may be the effect or the level left; details: 336 h; procedure, shortened: as §2
[25] = test system: H9c2; test: Toxicity in rat H9c2 cells assessed as effect on cell viability at 5 uM after 6 days; details: h9c2, 144 h
[26] = Toxicity against human HepG2/C3A cells assessed as induction of cell death at 5 uM after 14 days; assay type: cell-based; details: 336 h; procedure, shortened: as §1
[27] = test system: H9c2; test: Toxicity against rat H9c2 cells assessed as reduction in mitochondrial DNA copy numbers at 1 to 5 uM after 12 days relative to control; details: h9c2, 288 h
[28] = test system: H9c2; test: Toxicity in rat H9c2 cells assessed as induction of cell death at 50 uM after 12 days; details: h9c2, 288 h
[29] = Toxicity against human HepG2/C3A cells assessed as effect on mitochondrial DNA copy numbers at 50 uM after 4 days; assay type: cell-based; details: 96 h; procedure, shortened: as §2
[30] = Toxicity against human HepG2/C3A cells assessed as elevation of lactate levels at 50 uM after 6 days by NAD+ reduction assay; assay type: cell-based; details: 144 h
Procedure, shortened: (§5)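 Cells were seeded at about 2,500 per well and exposed 6 days; H9c2 were retinoic-acid-conditioned in 1% FBS. Medium was deproteinized with ice-cold 10% TCA. Lactate was read by LDH-catalyzed NAD+ reduction in 0.2 M glycine-hydrazine pH 9.2 with 0.6 mg/ml NAD+ and 17 U/ml LDH, 30 min at room temperature, absorbance 340 nm. Result is nmol/well normalized to SRB absorbance.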

[31] = test system: H9c2; test: Toxicity against rat H9c2 cells assessed as elevation of lactate levels at 50 uM after 6 days by NAD+ reduction assay; details: h9c2, 144 h
[32] = Toxicity in human HepG2/C3A cells assessed as induction of cell death at 50 uM after 14 days; assay type: cell-based; details: 336 h; procedure, shortened: as §1
[33] = test system: H9c2; test: Toxicity against rat H9c2 cells assessed as effect on mitochondrial DNA copy numbers after 12 days; details: h9c2, 288 h
[34] = Toxicity against human HepG2/C3A cells assessed as elevation of lactate levels at 10 uM after 6 days by NAD+ reduction assay; assay type: cell-based; details: 144 h; procedure, shortened: as §5
[35] = Toxicity against human HepG2/C3A cells assessed as effect on mitochondrial DNA copy numbers at 50 uM after 10 days; assay type: cell-based; details: 240 h; procedure, shortened: as §2
[36] = test system: H9c2; test: Toxicity against rat H9c2 cells assessed as elevation of lactate levels at 10 uM after 6 days by NAD+ reduction assay; details: h9c2, 144 h
[37] = Toxicity in human HepG2/C3A cells assessed as induction of cell death at 50 uM after 10 days; assay type: cell-based; details: 240 h; procedure, shortened: as §1
[38] = Toxicity in human HepG2/C3A cells assessed as induction of cell death at 50 uM after 4 days; assay type: cell-based; details: 96 h; procedure, shortened: as §1
[39] = test system: H9c2; test: Toxicity against rat H9c2 cells assessed as increase in mitochondrial superoxide production at 50 uM by flow cytometry; details: h9c2, 50 µM
[40] = Toxicity in human HepG2/C3A cells assessed as induction of cell death at 10 uM after 4 days; assay type: cell-based; details: 96 h; procedure, shortened: as §1
[41] = Toxicity against human HepG2/C3A cells assessed as increase in mitochondrial superoxide production at 50 uM by flow cytometry; assay type: cell-based
Procedure, shortened: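 Flask-grown cells were loaded with 5 μM MitoSOX Red in HBSS with Ca/Mg for 10 min at 37°C in the dark, trypsinized, and analyzed by flow cytometry (488 nm excitation, 530/30 emission). Result is the geometric mean fluorescence of 10,000 cells. HepG2 were sampled on days 4, 10 and 14; H9c2 on day 12. Compared with time-matched control.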

O=c1[nH]cnc2c1ncn2[C@H]1CC[C@@H](CO)O1 [DIDANOSINE]
Activity [1]: Non-toxic | Activity [2]: 60% | Activity [3]: 50% | Activity [4]: Non-toxic | Activity [5]: 80% | Activity [6]: Non-toxic | Activity [7]: Non-toxic | Activity [8]: Non-toxic | Activity [9]: Non-toxic

CC[n+]1c(-c2ccccc2)c2cc(N)ccc2c2ccc(N)cc21.[Br-] [HOMIDIUM BROMIDE]
Activity [10]: 10% | viability at 336 h, 0.5 ug/ml [11]: > 80% | Activity [12]: Toxic | Activity [13]: Toxic | Activity [14]: 16% | Activity [15]: Toxic | Activity [16]: 16% | Activity [17]: 4% | viability at 240 h, 0.5 ug/ml [18]: > 80%

Nc1ccn([C@H]2CC[C@@H](CO)O2)c(=O)n1 [ZALCITABINE]
Activity [19]: Non-toxic | Activity [20]: Non-toxic | Activity [21]: 11% | Activity [22]: 15% | Activity [23]: 1% | Activity [24]: 1% | Activity [25]: Non-toxic | Activity [26]: Toxic | Activity [27]: Non-toxic

Cc1cn([C@H]2C[C@H](N=[N+]=[N-])[C@@H](CO)O2)c(=O)[nH]c1=O [ZIDOVUDINE]
Activity [28]: Non-toxic | Activity [29]: Toxic | Activity [30]: Toxic | Activity [20]: Toxic | Activity [31]: Toxic | Activity [32]: Toxic | Activity [33]: Non-toxic | Activity [34]: Toxic | Activity [35]: Toxic | Activity [36]: Toxic | Activity [37]: Toxic | Activity [38]: Toxic | Activity [39]: Non-toxic | Activity [40]: Toxic | Activity [41]: Toxic
